According to ChEMBL document CHEMBL1122710, “6-Methylangelicins: a new series of potential photochemotherapeutic agents for the treatment of psoriasis” (J Med Chem, 1984):
Values joined by “and” are separate entries in the source; they are usually repeats but may differ in a detail not shown here. Identical values can stand only once. One block for each compound: values may come before it. Active and inactive are the calls of the source. No cut-off for these calls is given here.

Assays:
Nucleic Acid [1] = assay: Compound was evaluated for the binding parameter by determining rate constant; type: nucleic-acid assay; conditions: Bos taurus
Nucleic Acid [2] = assay: (§1) Compound was evaluated for the frequency of the binding site that is the number of molecules bound to every nucleotide (1/n); type: nucleic-acid assay; conditions: Bos taurus
Nucleic Acid [3] = assay: Compound was evaluated for the binding parameter by determining the number of nucleotides occluded by a bound angelicin (n); type: nucleic-acid assay; conditions: Bos taurus
Mus musculus = species on record: Mus musculus; assay: Compound was evaluated for 50% inhibition of DNA synthesis in Ehrlich ascites tumor cells by irradiation (365 nM) at 1.9 x 10e -5M incubated with [3H]thymidine at 37 degree C (p 0.05); type: functional
Procedure, shortened: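 Ehrlich ascites tumor cells (2×10^7 cells/mL in Hanks' solution) are irradiated on ice with the compound present, using an HPW 125 lamp at 20 cm. 2×10^6 cells are then pulsed with 1 μCi [3H]thymidine for 15 min at 37 °C. TCA-insoluble counts are taken as % of untreated controls, at least duplicates per dose. UV-A dose for 50% inhibition is derived by probit analysis.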

Nucleic Acid [4] = assay: (§2) Compound was evaluated for the association constant to an isolated site of DNA; type: nucleic-acid assay; design: unit not given here; conditions: Bos taurus
Homo sapiens [5] = species on record: Homo sapiens; assay: Pigmentation capacity at dose of 6 J/cm e2 ultraviolet-A radiation in patient; + = moderate; type: functional, organism-based
Procedure, shortened: (§3)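 Psoriasis patients, with 4×4 cm skin areas per treatment. Ethanolic solution (0.1% w/v) is applied topically to 5 μg/cm² and left to evaporate. After 20 min, the area is irradiated with a UV-A fluorescent PUVA lamp. Starting dose is 2.5 J/cm², increased up to 13 J/cm² by skin tolerance. Control areas get compound without UV-A, or UV-A alone.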

[6] = Percentage of clearance of psoriatic lesions by the compound at dose of 8 J/cm e2 ultraviolet-A radiation; type: ADME, organism-based; conditions: in vivo; procedure, shortened: as §3
Homo sapiens [7] = species on record: Homo sapiens; assay: Erythema induction by the compound at dose of 8 J/cm e2 ultraviolet-A radiation in patient; - = absent; type: functional, organism-based; procedure, shortened: as §3
[8] = Percentage of clearance of psoriatic lesions by the compound at dose of 4 J/cm e2 ultraviolet-A radiation; type: ADME, organism-based; conditions: in vivo; procedure, shortened: as §3
Homo sapiens [9] = species on record: Homo sapiens; assay: Number of treatments at dose of 10 J/cm e2 ultraviolet-A radiation; type: functional; procedure, shortened: as §3
Homo sapiens [10] = species on record: Homo sapiens; assay: Pigmentation capacity of 8-methoxypsoralen (8-MOP) for comparison at dose of 8 J/cm e2 ultraviolet-A radiation in patient; +=moderate; type: functional, organism-based; procedure, shortened: as §3
Homo sapiens [11] = species on record: Homo sapiens; assay: (§4) Number of treatments at dose of 6 J/cm e2 ultraviolet-A radiation; type: functional; procedure, shortened: as §3
Homo sapiens [12] = species on record: Homo sapiens; assay: Number of treatments at dose of 8 J/cm e2 ultraviolet-A radiation; type: functional; procedure, shortened: as §3
Homo sapiens [13] = species on record: Homo sapiens; assay: Number of treatments at dose of 4 J/cm e2 ultraviolet-A radiation (patient); type: functional; procedure, shortened: as §3
Homo sapiens [14] = species on record: Homo sapiens; assay: Pigmentation capacity of 8-methoxypsoralen (8-MOP) for comparison at dose of 4 J/cm e2 ultraviolet-A radiation in patient; - = absent; type: functional, organism-based; procedure, shortened: as §3
[15] = Percentage of clearance of psoriatic lesions by the compound at dose of 10 J/cm e2 ultraviolet-A radiation; type: ADME, organism-based; conditions: in vivo; procedure, shortened: as §3
[16] = Percentage of clearance of psoriatic lesions by 8-methoxypsoralen (8-MOP) for comparison at dose of 10 J/cm e2 ultraviolet-A radiation; type: ADME, organism-based; conditions: in vivo; procedure, shortened: as §3
Homo sapiens [17] = species on record: Homo sapiens; assay: Pigmentation capacity of 8-methoxypsoralen (8-MOP) for comparison at dose of 6 J/cm e2 ultraviolet-A radiation in patient; + = moderate; type: functional, organism-based; procedure, shortened: as §3
Homo sapiens [18] = species on record: Homo sapiens; assay: Pigmentation capacity of 8-methoxypsoralen (8-MOP) for comparison at dose of 10 J/cm e2 ultraviolet-A radiation in patient; +=moderate; type: functional, organism-based; procedure, shortened: as §3
[19] = Percentage of clearance of psoriatic lesions by 8-methoxypsoralen (8-MOP) for comparison at dose of 8 J/cm e2 ultraviolet-A radiation; type: ADME, organism-based; conditions: in vivo; procedure, shortened: as §3
Homo sapiens [20] = species on record: Homo sapiens; assay: Erythema induction by 8-methoxypsoralen (8-MOP) for comparison at dose of 8 J/cm e2 ultraviolet-A radiation in patient, +=moderate; type: functional, organism-based; procedure, shortened: as §3
Homo sapiens [21] = species on record: Homo sapiens; assay: Erythema induction by the compound at dose of 6 J/cm e2 ultraviolet-A radiation in patient; - = absent; type: functional, organism-based; procedure, shortened: as §3
Homo sapiens [22] = species on record: Homo sapiens; assay: Erythema induction by the compound at dose of 10 J/cm e2 ultraviolet-A radiation in patient; - = absent; type: functional, organism-based; procedure, shortened: as §3
Homo sapiens [23] = species on record: Homo sapiens; assay: as §4; type: functional; procedure, shortened: as §3; remark: listed apart in the source
[24] = Percentage of clearance of psoriatic lesions by the compound at dose of 6 J/cm e2 ultraviolet-A radiation; type: ADME, organism-based; conditions: in vivo; procedure, shortened: as §3
[25] = Percentage of clearance of psoriatic lesions by 8-methoxypsoralen (8-MOP) for comparison at dose of 6 J/cm e2 ultraviolet-A radiation; type: ADME, organism-based; conditions: in vivo; procedure, shortened: as §3
Homo sapiens [26] = species on record: Homo sapiens; assay: Erythema induction by the compound at dose of 4 J/cm e2 ultraviolet-A radiation in patient; - = absent; type: functional, organism-based; procedure, shortened: as §3
[27] = Percentage of clearance of psoriatic lesions by the compound at dose of 9 J/cm e2 ultraviolet-A radiation; type: ADME, organism-based; conditions: in vivo; procedure, shortened: as §3
Homo sapiens [28] = species on record: Homo sapiens; assay: Erythema induction by the compound at dose of 9 J/cm e2 ultraviolet-A radiation in patient; - = absent; type: functional, organism-based; procedure, shortened: as §3
Homo sapiens [29] = species on record: Homo sapiens; assay: Pigmentation capacity at dose of 9 J/cm e2 ultraviolet-A radiation in patient; + = moderate; type: functional, organism-based; procedure, shortened: as §3
[30] = Percentage of clearance of psoriatic lesions by 8-methoxypsoralen (8-MOP) for comparison at dose of 9 J/cm e2 ultraviolet-A radiation; type: ADME, organism-based; conditions: in vivo; procedure, shortened: as §3
Homo sapiens [31] = species on record: Homo sapiens; assay: Number of treatments at dose of 9 J/cm e2 ultraviolet-A radiation; type: functional; procedure, shortened: as §3
Homo sapiens [32] = species on record: Homo sapiens; assay: Pigmentation capacity at dose of 8 J/cm e2 ultraviolet-A radiation in patient; + = moderate; type: functional, organism-based; procedure, shortened: as §3
Bos taurus [33] = species on record: Bos taurus; assay: as §2
Bos taurus [34] = species on record: Bos taurus; assay: as §1

Rate constant (Nucleic Acid [1]): 0.03 min⁻¹
Activity (Nucleic Acid [2]): 0.078
Activity (Nucleic Acid [3]): 12.8
K (Nucleic Acid [4]): 1980
SMILES: Cc1cc2c(o1)c(C)cc1ccc(=O)oc12
ID50 (Mus musculus): 1.19e+19 quanta

Rate constant (Nucleic Acid [1]): 0.0702 min⁻¹
Activity (Nucleic Acid [2]): 0.045
Activity (Nucleic Acid [3]): 22.2
K (Nucleic Acid [4]): 3310
SMILES: Cc1cc2c(o1)c(C)cc1c(C)cc(=O)oc12
ID50 (Mus musculus): 3.87e+18 quanta

Lesion_Clearance [6]: 100%
Rate constant (Nucleic Acid [1]): 0.133 min⁻¹
Lesion_Clearance [8]: 95%
Activity (Nucleic Acid [2]): 0.091
Activity (Nucleic Acid [3]): 11
Lesion_Clearance [15]: 90%
Lesion_Clearance [16]: 90%
K (Nucleic Acid [4]): 10100
Lesion_Clearance [19]: 75%
Lesion_Clearance [24]: 100%
Lesion_Clearance [25]: 80% and 85%
SMILES: Cc1cc(=O)oc2c1cc(C)c1occ(C)c12
Pigmentation capacity (Homo sapiens [5]): moderate
Erythema induction (Homo sapiens [7]): inactive
Activity (Homo sapiens [9]): 15
Pigmentation capacity (Homo sapiens [10]): moderate
Activity (Homo sapiens [11]): 9
ID50 (Mus musculus): 6e+16 quanta
Activity (Homo sapiens [12]): 11
Activity (Homo sapiens [13]): 11
Pigmentation capacity (Homo sapiens [14]): inactive
Pigmentation capacity (Homo sapiens [17]): moderate
Pigmentation capacity (Homo sapiens [18]): moderate
Erythema induction (Homo sapiens [20]): moderate
Erythema induction (Homo sapiens [21]): inactive
Erythema induction (Homo sapiens [22]): inactive
Activity (Homo sapiens [23]): 9
Erythema induction (Homo sapiens [26]): inactive

SMILES: Cc1c(C)c2occc2c2oc(=O)ccc12
ID50 (Mus musculus): 3e+19 quanta

Rate constant (Nucleic Acid [1]): 0.031 min⁻¹
Activity (Nucleic Acid [2]): 0.128
Activity (Nucleic Acid [3]): 7.81
K (Nucleic Acid [4]): 736
SMILES: COc1c2occc2cc2ccc(=O)oc12 [METHOXSALEN]
ID50 (Mus musculus): 1.38e+19 quanta

Lesion_Clearance [6]: 100%
Rate constant (Nucleic Acid [1]): 0.099 min⁻¹
Lesion_Clearance [27]: 90%
Activity (Nucleic Acid [2]): 0.061
Activity (Nucleic Acid [3]): 16.4
K (Nucleic Acid [4]): 6300
Lesion_Clearance [19]: 85%
Lesion_Clearance [30]: 70%
SMILES: Cc1cc2ccc(=O)oc2c2c(C)coc12
Erythema induction (Homo sapiens [7]): inactive
ID50 (Mus musculus): 2.2e+18 quanta
Activity (Homo sapiens [12]): 15
Erythema induction (Homo sapiens [28]): inactive
Pigmentation capacity (Homo sapiens [29]): moderate
Activity (Homo sapiens [31]): 15
Pigmentation capacity (Homo sapiens [32]): moderate

Rate constant (Nucleic Acid [1]): 0.023 min⁻¹
Activity (Nucleic Acid [2]): 0.07
Activity (Nucleic Acid [3]): 14.3
K (Nucleic Acid [4]): 3730
SMILES: Cc1cc2c(o1)c(C)c(C)c1ccc(=O)oc12
ID50 (Mus musculus): 3e+19 quanta

SMILES: O=c1ccc2ccc3occc3c2o1 [ANGELICIN]
Rate constant (Nucleic Acid [1]): 0.011 min⁻¹
Activity (Nucleic Acid [2]): 0.063
Activity (Nucleic Acid [3]): 15.9
ID50 (Mus musculus): 2.5e+19 quanta
K (Nucleic Acid [4]): 560

Rate constant (Nucleic Acid [1]): 0.0523 min⁻¹
Activity (Nucleic Acid [2]): 0.063
Activity (Nucleic Acid [3]): 15.9
K (Nucleic Acid [4]): 2990
SMILES: Cc1cc(=O)oc2c1cc(C)c1occc12
ID50 (Mus musculus): 4e+18 quanta

Rate constant (Nucleic Acid [1]): 0.036 min⁻¹
Activity (Nucleic Acid [3]): 20.8
K (Bos taurus [33]): 925
Activity (Bos taurus [34]): 0.048
SMILES: Cc1cc2ccc(=O)oc2c2ccoc12
ID50 (Mus musculus): 2.63e+19 quanta
